Calls of active or inactive are those of the source. No cut-off for these calls is given here.
Assays:
Cannabinoid receptor 1 [1] = biological target: T1, Cannabinoid receptor 1 (Rattus norvegicus, UniProt P20272); test: Displacement of [3H]CP55940 from CB1 receptor in rat brain membranes by scintillation counting method; format: cell membranes
In short: (§1)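 Competition binding against [3H]CP-55,940 using rat brain membranes (CB1) or membranes of HEK293 cells expressing mouse or human CB2. IC50 from nonlinear regression, converted to Ki. Each experiment run in triplicate; Ki is the mean of three independent experiments.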

Cannabinoid receptor 2 [2] = biological target: T2, Cannabinoid receptor 2 (Mus musculus, UniProt P47936); test: Displacement of [3H]CP55940 from mouse CB2 receptor expressed in HEK293 cell membranes by scintillation counting method; in short: as §1
Cannabinoid receptor 2 [3] = biological target: T3, Cannabinoid receptor 2 (Homo sapiens, UniProt P34972); test: Displacement of [3H]CP55940 from human CB2 receptor expressed in HEK293 cell membranes by scintillation counting method; in short: as §1
Squirrel monkey [4] = test: Induction of CB1-related discriminative stimulus effect in squirrel monkey assessed as time required for 50% loss of full effect at 0.003 mg/kg, im; format: functional, organism-based; conditions: Saimiri sciureus
In short: (§2)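 Squirrel monkeys trained on two levers to discriminate 0.01 mg/kg im CB1 agonist from vehicle. After im test dosing, sequential sessions began at 15, 30, 60, 120, 240, 480 and 960 min, with some groups also tested at 36 and 48 h. Measured percent responding on the agonist lever (≥90% counted as full substitution) and overall response rate.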

Squirrel monkey [5] = test: Induction of CB1-related discriminative stimulus effect in squirrel monkey at 0.003 mg/kg, im measured after 24 hrs; format: functional, organism-based; conditions: Saimiri sciureus
Cannabinoid receptor 2 [6] = biological target: T2, Cannabinoid receptor 2; test: Binding affinity to mouse CB2 receptor; in short: as §1
Squirrel monkey [7] = test: Effect on response rate in squirrel monkey at 0.003 mg/kg, im; format: functional, organism-based; conditions: Saimiri sciureus; in short: as §2
Cannabinoid receptor 1 [8] = biological target: T1, Cannabinoid receptor 1; test: Binding affinity to rat CB1 receptor
In short: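 Competition displacement of [3H]CP-55,940 from rat brain membranes (CB1 source). IC50 from nonlinear regression of competition curves, converted to Ki. Each experiment run in triplicate; Ki is the mean of three independent experiments.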

Rattus norvegicus [9] = test: Hypothermic activity in sc dosed Sprague-Dawley rat assessed as decrease in rectal body temperature measured over 6 hrs; format: functional
In short: (§3)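 Female Sprague-Dawley rats, 250–350 g, n = 6/group, retested with ≥5 days between sessions. Dosed sc (1.0 mL/kg) in 20% ethanol/20% alkamuls/60% saline diluted with saline. Rectal thermistor at 6 cm depth. Two baselines 15 min apart, then readings every 30 min for 3 h and hourly to 6 h. Change taken from mean baseline.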

Rattus norvegicus [10] = test: Hypothermic activity in Sprague-Dawley rat assessed as time required for decrease in rectal body temperature at 0.01 to 1 mg/kg, sc; format: functional; in short: as §3
Squirrel monkey [11] = test: Induction of CB1-related discriminative stimulus effect in squirrel monkey at 0.003 mg/kg, im measured within 15 mins; format: functional, organism-based; conditions: Saimiri sciureus; in short: as §2
Squirrel monkey [12] = test: Induction of CB1-related discriminative stimulus effect in squirrel monkey at 0.003 mg/kg, im measured at 36 hrs; format: functional, organism-based; conditions: Saimiri sciureus; in short: as §2
[13] = Half life in mouse plasma assessed as esterase-mediated compound hydrolysis at 200 uM by HPLC method; format: ADME, cell-free
In short: (§4)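 Compound diluted to 200 μM in mouse or rat plasma and shaken at 37 °C, 100 rpm. Samples taken at timed points, diluted 1:4 in acetonitrile and centrifuged. Supernatant analysed by reversed-phase C18 HPLC, acetonitrile/acidified water gradient, UV detection. 4-Nitrophenyl butyrate run as control in each experiment. Half-life from exponential decay fit.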

[14] = Half life in rat plasma assessed as esterase-mediated compound hydrolysis at 200 uM by HPLC method; format: ADME, cell-free; in short: as §4
Cannabinoid receptor 2 [15] = biological target: T3, Cannabinoid receptor 2; test: Agonist activity at human CB2 receptor expressed in HEK293 cells assessed as decrease in forskolin-stimulated cAMP levels at 500 nM after 30 mins relative to CP-55940; format: functional, cell-based
Cannabinoid receptor 1 [16] = biological target: T1, Cannabinoid receptor 1; test: Agonist activity at rat CB1 receptor expressed in HEK293 cells assessed as decrease in forskolin-stimulated cAMP levels after 30 mins; format: functional, cell-based
In short: (§5)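 Stably transfected HEK293 cells harvested with Versene, washed in HBSS, resuspended in stimulation buffer. Cells exposed to graded compound concentrations in buffer containing forskolin (2 μM final), 30 min at room temperature. cAMP read by TR-FRET (Eu-cAMP tracer plus ULight anti-cAMP antibody, 60 min room temperature). EC50 from nonlinear regression.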

Squirrel monkey [17] = test: Induction of CB1-related discriminative stimulus effect in squirrel monkey at 0.001 mg/kg, im after 1 hr; format: functional, organism-based; conditions: Saimiri sciureus; in short: as §2
Squirrel monkey [18] = test: Induction of CB1-related discriminative stimulus effect in squirrel monkey assessed as time required for 50% loss of full effect at 0.001 mg/kg, im; format: functional, organism-based; conditions: Saimiri sciureus; in short: as §2
Rattus norvegicus [19] = test: Hypothermic activity in Sprague-Dawley rat assessed as decrease in rectal body temperature at 1 mg/kg, sc measured over 6 hrs; format: functional; in short: as §3
Squirrel monkey [20] = test: Effect on response rate in squirrel monkey at 0.001 mg/kg, im; format: functional, organism-based; conditions: Saimiri sciureus; in short: as §2
Cannabinoid receptor 2 [21] = biological target: T3, Cannabinoid receptor 2; test: Agonist activity at human CB2 receptor expressed in HEK293 cells assessed as decrease in forskolin-stimulated cAMP levels after 30 mins; format: functional, cell-based; in short: as §5
Rattus norvegicus [22] = test: Hypothermic activity in Sprague-Dawley rat assessed as decrease in rectal body temperature at 0.1 mg/kg, sc measured over 6 hrs; format: functional; in short: as §3
[23] = biological target: Cannabinoid receptor 1 (Rattus norvegicus) (UniProt P20272); test: Agonist activity at rat CB1 receptor expressed in HEK293 cells assessed as decrease in forskolin-stimulated cAMP levels at 500 nM after 30 mins relative to CP-55940; format: functional, cell-based
Mus musculus [24] = test: Analgesic activity in CD1 mouse assessed as increase in tail flick latency at 1 mg/kg, ip measured at 60 mins relative to control; format: functional
In short: (§6)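 Male CD-1 mice, 30–35 g, n = 6, each used once, habituated over three mock sessions at 38 °C. Tail-flick latency in a 52 °C water bath at baseline, then 20, 60, 180 and 360 min after ip dosing (10 mL/kg). Vehicle 2% DMSO/4% Tween-80/4% propylene glycol with saline, freshly prepared. Scored as %MPE.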

Mus musculus [25] = test: Analgesic activity in CD1 mouse assessed as increase in tail flick latency at 1 mg/kg, ip measured at 20 mins relative to control; format: functional; in short: as §6
Rattus norvegicus [26] = test: Hypothermic activity in Sprague-Dawley rat assessed as decrease in rectal body temperature at 0.1 mg/kg, sc after 6 hrs; format: functional, organism-based; in short: as §3
Mus musculus [27] = test: Analgesic activity in CD1 mouse assessed as increase in tail flick latency at 1 mg/kg, ip measured at 180 mins relative to control; format: functional; in short: as §6
Mus musculus [28] = test: Analgesic activity in CD1 mouse assessed as increase in tail flick latency at 1 mg/kg, ip measured at 360 mins relative to control; format: functional; in short: as §6
Squirrel monkey [29] = test: Induction of CB1-related discriminative stimulus effect in squirrel monkey at 0.001 mg/kg, im after 4 to 16 hrs; format: functional, organism-based; conditions: Saimiri sciureus; in short: as §2
Rattus norvegicus [30] = test: Hypothermic activity in Sprague-Dawley rat assessed as time required for decrease in rectal body temperature at 0.03 to 3 mg/kg, sc; format: functional; in short: as §3
Rattus norvegicus [31] = test: Hypothermic activity in Sprague-Dawley rat assessed as decrease in rectal body temperature at 3 mg/kg, sc measured over 6 hrs; format: functional; in short: as §3
Rattus norvegicus [32] = test: Hypothermic activity in Sprague-Dawley rat assessed as time required for decrease in rectal body temperature at 0.1 to 3 mg/kg, sc; format: functional; in short: as §3

T1 sequence (P20272 whole entry): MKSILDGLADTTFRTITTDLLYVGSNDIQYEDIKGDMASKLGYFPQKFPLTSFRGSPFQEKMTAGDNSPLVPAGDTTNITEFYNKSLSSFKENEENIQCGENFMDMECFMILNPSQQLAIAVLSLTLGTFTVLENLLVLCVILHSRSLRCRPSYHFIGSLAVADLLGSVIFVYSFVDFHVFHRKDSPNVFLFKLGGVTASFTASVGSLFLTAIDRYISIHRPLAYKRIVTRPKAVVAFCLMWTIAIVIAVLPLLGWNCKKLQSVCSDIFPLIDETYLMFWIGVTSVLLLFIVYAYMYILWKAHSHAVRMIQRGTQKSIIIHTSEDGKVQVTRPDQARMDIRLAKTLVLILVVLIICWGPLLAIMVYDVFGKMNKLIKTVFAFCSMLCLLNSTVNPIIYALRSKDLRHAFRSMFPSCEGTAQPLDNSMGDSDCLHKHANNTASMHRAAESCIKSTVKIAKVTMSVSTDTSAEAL
Chain of Cannabinoid receptor 1 (Rattus norvegicus) (P20272 whole entry): as above
T3 sequence (P34972 whole entry): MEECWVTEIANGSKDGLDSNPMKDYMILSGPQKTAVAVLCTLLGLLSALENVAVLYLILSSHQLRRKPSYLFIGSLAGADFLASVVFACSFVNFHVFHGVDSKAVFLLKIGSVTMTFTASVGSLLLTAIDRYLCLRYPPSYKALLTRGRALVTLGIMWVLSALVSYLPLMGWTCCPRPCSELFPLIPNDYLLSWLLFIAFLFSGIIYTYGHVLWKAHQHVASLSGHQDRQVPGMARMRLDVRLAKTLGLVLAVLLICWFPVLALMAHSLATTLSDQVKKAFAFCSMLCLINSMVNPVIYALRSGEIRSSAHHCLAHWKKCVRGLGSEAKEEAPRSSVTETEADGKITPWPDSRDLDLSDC
T2 sequence (P47936 whole entry): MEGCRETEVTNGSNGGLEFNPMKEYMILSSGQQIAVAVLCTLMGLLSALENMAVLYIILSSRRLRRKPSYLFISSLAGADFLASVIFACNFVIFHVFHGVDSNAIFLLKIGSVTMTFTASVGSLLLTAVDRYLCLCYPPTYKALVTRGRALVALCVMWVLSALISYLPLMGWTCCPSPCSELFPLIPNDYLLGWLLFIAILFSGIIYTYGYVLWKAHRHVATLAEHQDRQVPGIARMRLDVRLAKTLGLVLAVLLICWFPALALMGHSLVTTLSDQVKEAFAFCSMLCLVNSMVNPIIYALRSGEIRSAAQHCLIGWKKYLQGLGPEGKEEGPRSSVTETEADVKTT

## CC(C)(C(=O)O)c1cc(O)c2c(c1)OC(C)(C)[C@@H]1CC[C@H](O)C[C@@H]21
Cannabinoid receptor 1 [1]
  Ki: > 10000 nM
Cannabinoid receptor 2 [2]
  Ki: > 10000 nM

## CCCCOC(=O)Cc1cc(O)c2c(c1)OC(C)(C)[C@@H]1CC[C@H](O)C[C@@H]21
Cannabinoid receptor 1 [1]
  Ki: 750 nM
Cannabinoid receptor 2 [2]
  Ki: 654 nM
Cannabinoid receptor 2 [3]
  Ki: 733 nM

## CCCCCCC(C)(C)c1cc(O)c2c(c1)OC(C)(C)[C@@H]1CC=C(CO)C[C@@H]21
Squirrel monkey [4]
  T1/2: 66 min
Squirrel monkey [5]
  Activity: Active
Cannabinoid receptor 2 [6]
  Ki: 0.2 nM
Squirrel monkey [7]
  Activity: inactive
Cannabinoid receptor 1 [8]
  Ki: 0.7 nM
Rattus norvegicus [9]
  ED50: 0.04 mg/kg
Rattus norvegicus [10]
  Time: 1 to 3 h
Squirrel monkey [11]
  Activity: Active
Squirrel monkey [12]
  Activity: inactive

## CC(C)(C(=O)O)c1cc(O)c2c(c1)OC(C)(C)[C@@H]1CC[C@@H](CO)C[C@@H]21
Cannabinoid receptor 1 [1]
  Ki: > 10000 nM
Cannabinoid receptor 2 [2]
  Ki: > 10000 nM

## CCCCOC(=O)C(C)(C)c1cc(O)c2c(c1)OC(C)(C)[C@@H]1CC[C@H](O)C[C@@H]21
[13]
  t1/2: 2.8 min
[14]
  t1/2: 5.6 min

## CCCCOC(=O)C(C)(C)c1cc(O)c2c(c1)OC(C)(C)[C@@H]1CC[C@@H](CO)C[C@@H]21
Cannabinoid receptor 2 [15]
  Emax: 82%
Cannabinoid receptor 1 [1]
  Ki: 2.4 nM
Cannabinoid receptor 1 [16]
  EC50: 2.5 nM
[13]
  t1/2: 3.1 min
Squirrel monkey [17]
  Activity: Active
Cannabinoid receptor 2 [2]
  Ki: 0.1 nM
Squirrel monkey [18]
  T1/2: 48 min
Rattus norvegicus [19]
  T: 4.7 - 7.2 °C
Squirrel monkey [20]
  Activity: inactive
Cannabinoid receptor 2 [21]
  EC50: 0.3 nM
Rattus norvegicus [22]
  T: >4 °C
[23]
  Emax: 87%
Rattus norvegicus [9]
  Activity: Dose-dependent effect
  ED50: 0.04 mg/kg
Rattus norvegicus [10]
  Time: 1 to 3 h
Mus musculus [24]
  MPE: 96%
[14]
  t1/2: 39.2 min
Mus musculus [25]
  MPE: 94%
Cannabinoid receptor 2 [3]
  Ki: 3.1 nM
Rattus norvegicus [26]
  Activity: inactive
Mus musculus [27]
  MPE: 97%
Mus musculus [28]
  MPE: 58%
Squirrel monkey [29]
  Activity: inactive

## CC(C)(C(=O)O)c1cc(O)c2c(c1)OC(C)(C)[C@@H]1CC=C(CO)C[C@@H]21
Cannabinoid receptor 1 [1]
  Ki: > 10000 nM
Cannabinoid receptor 2 [2]
  Ki: > 10000 nM

## CCCCOC(=O)Cc1cc(O)c2c(c1)OC(C)(C)[C@@H]1CC[C@@H](O)C[C@@H]21
Cannabinoid receptor 1 [1]
  Ki: 238 nM
Cannabinoid receptor 2 [2]
  Ki: 317 nM
Cannabinoid receptor 2 [3]
  Ki: 432 nM

## CCCCOC(=O)C(C)(C)c1cc(O)c2c(c1)OC(C)(C)[C@@H]1CC=C(CO)C[C@@H]21
Cannabinoid receptor 2 [15]
  Emax: 83%
Cannabinoid receptor 1 [16]
  EC50: 4.6 nM
Rattus norvegicus [30]
  Time: 1 to 3 h
[13]
  t1/2: 5 min
Cannabinoid receptor 2 [21]
  EC50: 5.7 nM
Rattus norvegicus [22]
  T: >4 °C
[23]
  Emax: 89%
Rattus norvegicus [9]
  Activity: Dose-dependent effect
  ED50: 0.04 mg/kg
Rattus norvegicus [31]
  T: 4.7 - 7.2 °C
[14]
  t1/2: 39.1 min
Rattus norvegicus [26]
  Activity: inactive

## CC1(C)Oc2cc(CC(=O)O)cc(O)c2[C@@H]2C[C@H](O)CC[C@H]21
Cannabinoid receptor 1 [1]
  Ki: > 10000 nM
Cannabinoid receptor 2 [2]
  Ki: > 10000 nM

## CC(C)(C(=O)O)c1cc(O)c2c(c1)OC(C)(C)[C@@H]1CC[C@@H](O)C[C@@H]21
Cannabinoid receptor 1 [1]
  Ki: > 10000 nM
Cannabinoid receptor 2 [2]
  Ki: > 10000 nM

## CCCCOC(=O)C(C)(C)c1cc(O)c2c(c1)OC(C)(C)[C@@H]1CC[C@@H](O)C[C@@H]21
Cannabinoid receptor 2 [15]
  Emax: 85%
Cannabinoid receptor 1 [16]
  EC50: 8.6 nM
[13]
  t1/2: 2.7 min
Cannabinoid receptor 2 [21]
  EC50: 9 nM
[23]
  Emax: 85%
Rattus norvegicus [9]
  Activity: Dose-dependent effect
  ED50: 0.74 mg/kg
Rattus norvegicus [31]
  T: 4.7 - 7.2 °C
[14]
  t1/2: 10.2 min
Rattus norvegicus [32]
  Time: 1 to 3 h

## CC1(C)Oc2cc(CC(=O)O)cc(O)c2[C@@H]2C[C@@H](O)CC[C@H]21
Cannabinoid receptor 1 [1]
  Ki: > 10000 nM
Cannabinoid receptor 2 [2]
  Ki: > 10000 nM
